Results reported in ChEMBL document CHEMBL1148035, “Isolation of bioactive and other oxoaporphine alkaloids from two annonaceous plants, Xylopia aethiopica and Miliusa cf. banacea” (J Nat Prod, 1994).

Assays:
Saccharomyces cerevisiae [1] = test: DNA damaging activity against rad 52 DNA repair gene/topoisomerase 1 deficient Saccharomyces cerevisiae mutant assessed as drug level required to produce 12 mm zone of inhibition well after 48 hrs; assay type: functional
Summary of the method: (§1)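 Yeast agar-well diffusion assay: test material in a 100 μl well, incubated 48 h at 37°. IC12 is the concentration in μg/ml giving a 12 mm diameter zone of inhibition around the well. Reported values are averages of 2 or 3 determinations.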

Saccharomyces cerevisiae [2] = test: DNA damaging activity against rad 52 DNA repair gene deficient Saccharomyces cerevisiae mutant assessed as drug level required to produce 12 mm zone of inhibition after 48 hrs; assay type: functional; summary of the method: as §1
[3] = target: DNA topoisomerase 2-alpha (Homo sapiens, UniProt P11388); test: Inhibition of DNA topoisomerase 2 assessed as bacteriophage P4 DNA unknotting after 30 mins
Chain of DNA topoisomerase 2-alpha (P11388 whole entry): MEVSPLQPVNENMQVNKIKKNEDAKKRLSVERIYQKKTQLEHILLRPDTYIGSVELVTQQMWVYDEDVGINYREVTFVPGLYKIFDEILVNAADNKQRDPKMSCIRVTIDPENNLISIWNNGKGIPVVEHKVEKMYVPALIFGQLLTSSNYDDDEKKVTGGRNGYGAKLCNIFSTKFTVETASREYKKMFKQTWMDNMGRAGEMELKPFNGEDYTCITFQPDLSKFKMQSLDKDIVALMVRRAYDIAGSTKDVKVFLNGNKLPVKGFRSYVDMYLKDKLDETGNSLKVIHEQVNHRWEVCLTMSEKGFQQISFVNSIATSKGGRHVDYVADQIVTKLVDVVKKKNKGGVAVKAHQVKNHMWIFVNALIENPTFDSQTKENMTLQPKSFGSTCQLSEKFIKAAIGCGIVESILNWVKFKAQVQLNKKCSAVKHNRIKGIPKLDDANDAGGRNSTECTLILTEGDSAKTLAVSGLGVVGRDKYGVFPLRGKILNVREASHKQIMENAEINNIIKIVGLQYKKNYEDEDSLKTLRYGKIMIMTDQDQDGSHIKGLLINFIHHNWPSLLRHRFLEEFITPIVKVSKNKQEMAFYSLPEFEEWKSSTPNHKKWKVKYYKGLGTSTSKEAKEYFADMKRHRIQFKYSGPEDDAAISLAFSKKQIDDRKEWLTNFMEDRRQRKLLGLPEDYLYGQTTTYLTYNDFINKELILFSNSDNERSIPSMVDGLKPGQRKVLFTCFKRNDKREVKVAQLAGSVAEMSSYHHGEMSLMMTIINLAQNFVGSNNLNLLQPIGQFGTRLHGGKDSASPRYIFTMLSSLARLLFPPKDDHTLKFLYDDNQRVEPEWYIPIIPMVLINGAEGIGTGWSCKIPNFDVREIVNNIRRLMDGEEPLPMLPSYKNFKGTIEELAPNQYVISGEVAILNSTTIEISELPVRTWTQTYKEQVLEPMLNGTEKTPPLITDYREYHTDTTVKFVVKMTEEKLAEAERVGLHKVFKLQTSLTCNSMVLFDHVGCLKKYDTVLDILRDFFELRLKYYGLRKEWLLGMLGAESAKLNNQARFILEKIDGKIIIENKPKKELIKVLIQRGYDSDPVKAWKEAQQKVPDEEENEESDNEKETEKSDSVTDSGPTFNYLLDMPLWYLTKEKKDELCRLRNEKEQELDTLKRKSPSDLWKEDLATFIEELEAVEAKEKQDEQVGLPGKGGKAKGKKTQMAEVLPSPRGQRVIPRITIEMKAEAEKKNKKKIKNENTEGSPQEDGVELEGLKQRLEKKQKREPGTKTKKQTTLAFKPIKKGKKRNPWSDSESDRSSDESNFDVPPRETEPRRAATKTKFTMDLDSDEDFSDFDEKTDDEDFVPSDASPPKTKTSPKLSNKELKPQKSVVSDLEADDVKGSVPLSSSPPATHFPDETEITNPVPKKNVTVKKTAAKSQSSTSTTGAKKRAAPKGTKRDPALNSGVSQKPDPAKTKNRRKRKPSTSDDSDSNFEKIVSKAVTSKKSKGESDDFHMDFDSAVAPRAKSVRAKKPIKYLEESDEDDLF

Saccharomyces cerevisiae [4] = test: DNA damaging activity against rad 6 DNA repair gene deficient Saccharomyces cerevisiae mutant assessed as drug level required to produce 12 mm zone of inhibition well after 48 hrs; assay type: functional; summary of the method: as §1
Saccharomyces cerevisiae [5] = test: DNA damaging activity against wild type Saccharomyces cerevisiae expressing rad DNA repair gene assessed as drug level required to produce 12 mm zone of inhibition after 48 hrs; assay type: functional; summary of the method: as §1
Saccharomyces cerevisiae [6] = test: Antifungal activity against rad 6 DNA repair gene deficient Saccharomyces cerevisiae mutant at 500 ug/ml; assay type: functional; conditions: read-out: IZ
Summary of the method: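 Yeast well-diffusion assay against the rad 6 DNA-repair-deficient Saccharomyces cerevisiae strain. Sample is applied at the stated concentration (μg/ml) to a 100 μl well. Plates are incubated 48 h at 37°. Read-out is the diameter of the zone of inhibition, in mm.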

IC50 [3] | SMILES | Activity (Saccharomyces cerevisiae [1]) | Activity (Saccharomyces cerevisiae [2]) | Activity (Saccharomyces cerevisiae [4]) | Activity (Saccharomyces cerevisiae [5]) | zone of inhibition at 500 µg/mL (Saccharomyces cerevisiae [6])
81.9 µM | COc1ccc2c(c1)-c1c3c(cc4ccnc(c14)C2=O)OCO3 | 113 µg/mL | 214 µg/mL |  |  | 
42.9 µM | O=C1c2ccc(O)cc2-c2c3c(cc4ccnc1c24)OCO3 | 72 µg/mL | 295 µg/mL |  |  | 
 | CC[C@@]1(O)C(=O)OCc2c1cc1n(c2=O)Cc2cc3ccccc3nc2-1 [CAMPTOTHECIN] | >20 µg/mL | 0.6 µg/mL | 8.7 µg/mL |  | 
 | COc1c(OC)c2c3c(nccc3c1OC)C(=O)c1ccccc1-2 [HOMOMOSCHATOLINE] | >500 µg/mL | >500 µg/mL | >500 µg/mL |  | 
 | O=C1c2ccccc2-c2c3c(cc4ccnc1c24)OCO3 [LIRIODENINE] |  | 16.7 µg/mL |  | 500 µg/mL | 15 mm
 | COc1cc2ccnc3c2c(c1OC)-c1ccccc1C3=O [LYSICAMINE] | 390 µg/mL | 300 µg/mL | >500 µg/mL |  | 
 | COc1cc2c(cc1OC)-c1c(OC)c(OC)cc3ccnc(c13)C2=O [OXOGLAUCINE] | >500 µg/mL | >500 µg/mL | >500 µg/mL | >500 µg/mL | 
 | COc1c(OC)c2c3c(nccc3c1OC)C(=O)c1cc3c(cc1-2)OCO3 [OXOPHOEBINE] | 2.6 µg/mL | 6.4 µg/mL | 4.7 µg/mL | >500 µg/mL | 
 | COC1=C(N)C(=O)c2nc(-c3nc(C(=O)O)c(C)c(-c4ccc(OC)c(OC)c4O)c3N)ccc2C1=O [STREPTONIGRIN] | <0.4 µg/mL | 0.4 µg/mL | 2.4 µg/mL |  | 
